Calls of active or inactive are those of the source. The rule behind the calls is not given here.
Tests used:
[1] = target: T1, Sodium- and chloride-dependent GABA transporter 1 (Homo sapiens, UniProt P30531); assay: Inhibition of GAT-1 (unknown origin)
Outline: (§1)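 Transporter transiently expressed in COS-7 cells, with compound tested in dose–response (EAATs at 0.5–500 μM) against vehicle. Nonspecific uptake from empty-vector (pcDNA3) COS-7 sister cultures was subtracted. IC50 came from nonlinear regression of at least three independent experiments run in triplicate.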
Target sequence in this assay (P30531 whole entry, looked up): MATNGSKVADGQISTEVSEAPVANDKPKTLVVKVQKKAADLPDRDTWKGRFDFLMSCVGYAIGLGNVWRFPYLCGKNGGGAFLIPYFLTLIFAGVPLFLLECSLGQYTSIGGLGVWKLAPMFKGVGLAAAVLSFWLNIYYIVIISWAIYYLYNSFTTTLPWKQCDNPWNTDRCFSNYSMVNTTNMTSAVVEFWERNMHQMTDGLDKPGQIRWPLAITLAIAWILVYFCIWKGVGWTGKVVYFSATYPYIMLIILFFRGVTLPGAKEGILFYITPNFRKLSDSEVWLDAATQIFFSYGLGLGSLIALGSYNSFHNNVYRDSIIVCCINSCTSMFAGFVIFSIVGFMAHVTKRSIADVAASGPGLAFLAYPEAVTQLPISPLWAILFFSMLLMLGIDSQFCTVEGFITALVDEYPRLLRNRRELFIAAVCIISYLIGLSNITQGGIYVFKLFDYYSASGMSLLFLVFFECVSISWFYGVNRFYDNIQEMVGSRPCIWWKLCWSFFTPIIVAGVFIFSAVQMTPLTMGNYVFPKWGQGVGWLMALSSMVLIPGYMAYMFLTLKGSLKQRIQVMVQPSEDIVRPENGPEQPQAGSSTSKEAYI

[2] = target: T2, Sodium-dependent dopamine transporter (Homo sapiens, UniProt Q01959); assay: Inhibition of human DAT expressed in MDCK cells using [3H]-dopamine as substrate after 10 mins by scintillation counting; assay type: cell-based
T2 sequence (Q01959 whole entry): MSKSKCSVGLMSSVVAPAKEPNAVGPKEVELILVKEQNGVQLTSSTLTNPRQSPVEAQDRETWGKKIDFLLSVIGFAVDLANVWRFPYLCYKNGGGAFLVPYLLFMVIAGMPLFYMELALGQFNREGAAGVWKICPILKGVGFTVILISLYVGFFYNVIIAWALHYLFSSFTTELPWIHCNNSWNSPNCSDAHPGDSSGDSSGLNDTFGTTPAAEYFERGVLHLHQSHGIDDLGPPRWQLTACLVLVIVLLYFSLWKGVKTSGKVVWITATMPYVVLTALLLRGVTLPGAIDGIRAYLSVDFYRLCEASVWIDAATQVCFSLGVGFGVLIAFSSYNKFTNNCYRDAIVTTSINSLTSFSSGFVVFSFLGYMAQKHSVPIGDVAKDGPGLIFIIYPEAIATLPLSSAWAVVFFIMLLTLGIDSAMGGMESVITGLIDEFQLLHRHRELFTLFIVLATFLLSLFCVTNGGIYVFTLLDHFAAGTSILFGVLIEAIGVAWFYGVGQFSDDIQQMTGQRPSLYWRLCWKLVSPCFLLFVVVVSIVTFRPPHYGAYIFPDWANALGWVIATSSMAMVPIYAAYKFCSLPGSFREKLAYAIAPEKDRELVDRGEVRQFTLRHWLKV
Outline: (§2)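 Transfected MDCK cells were washed with PBS-CM and preincubated 10 min at room temperature with compound (0.2–200 or 0.5–500 μM) or vehicle. Uptake of 50 nM radiolabeled substrate then ran for 10 min at room temperature, with RO 41-0960 added for dopamine. Naive MDCK background was subtracted. IC50 came from nonlinear regression of three independent assays run in triplicate.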

[3] = target: Sodium-dependent serotonin transporter (Homo sapiens, UniProt P31645); assay: Inhibition of human SERT expressed in MDCK cells using [3H]-serotonin as substrate after 10 mins by scintillation counting; assay type: cell-based; outline: as §2
Sequence of Sodium-dependent serotonin transporter (P31645 whole entry): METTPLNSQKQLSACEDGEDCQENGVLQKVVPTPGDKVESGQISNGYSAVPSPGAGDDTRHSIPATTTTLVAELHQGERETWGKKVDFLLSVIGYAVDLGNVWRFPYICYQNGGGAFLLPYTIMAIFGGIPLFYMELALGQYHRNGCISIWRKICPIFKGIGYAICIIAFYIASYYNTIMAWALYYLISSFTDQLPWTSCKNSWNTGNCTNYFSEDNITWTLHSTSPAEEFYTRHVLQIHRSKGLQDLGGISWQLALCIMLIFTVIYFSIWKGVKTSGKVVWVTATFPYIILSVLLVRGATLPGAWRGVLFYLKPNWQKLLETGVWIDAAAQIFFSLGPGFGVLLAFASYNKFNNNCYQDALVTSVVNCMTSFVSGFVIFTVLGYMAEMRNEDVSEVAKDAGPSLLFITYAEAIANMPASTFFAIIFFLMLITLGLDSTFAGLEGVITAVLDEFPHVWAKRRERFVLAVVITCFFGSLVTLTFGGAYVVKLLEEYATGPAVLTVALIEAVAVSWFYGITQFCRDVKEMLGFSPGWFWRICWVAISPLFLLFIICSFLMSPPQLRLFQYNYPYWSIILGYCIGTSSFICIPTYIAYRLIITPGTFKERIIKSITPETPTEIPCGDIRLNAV

[4] = target: T3, Sodium-dependent noradrenaline transporter (Homo sapiens, UniProt P23975); assay: Inhibition of human NET expressed in MDCK cells using [3H]-norepinephrine as substrate at 200 uM after 10 mins by scintillation counting; assay type: cell-based
T3 sequence (P23975 whole entry): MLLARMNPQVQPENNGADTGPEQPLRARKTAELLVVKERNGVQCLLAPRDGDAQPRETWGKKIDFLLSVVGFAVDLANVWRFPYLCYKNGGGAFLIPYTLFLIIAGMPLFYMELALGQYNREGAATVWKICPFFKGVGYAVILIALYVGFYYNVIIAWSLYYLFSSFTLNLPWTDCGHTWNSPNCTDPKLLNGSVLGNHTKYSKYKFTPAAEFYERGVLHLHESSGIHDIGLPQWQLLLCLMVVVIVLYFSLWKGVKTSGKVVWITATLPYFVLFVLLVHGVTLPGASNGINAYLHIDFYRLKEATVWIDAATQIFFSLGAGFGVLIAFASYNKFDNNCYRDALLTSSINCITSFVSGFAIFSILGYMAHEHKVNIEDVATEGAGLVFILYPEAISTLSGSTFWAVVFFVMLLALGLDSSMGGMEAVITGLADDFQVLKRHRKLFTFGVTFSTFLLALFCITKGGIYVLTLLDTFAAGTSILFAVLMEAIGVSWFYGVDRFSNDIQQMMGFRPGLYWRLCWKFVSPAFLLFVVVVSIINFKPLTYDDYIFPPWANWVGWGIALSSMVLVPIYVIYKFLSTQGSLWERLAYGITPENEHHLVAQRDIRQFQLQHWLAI

[5] = target: T4, Sodium- and chloride-dependent GABA transporter 3 (Homo sapiens, UniProt P48066); assay: Inhibition of GAT-3 (unknown origin) expressed in african green monkey COS7 cells using [3H]-GABA as substrate after 10 mins by scintillation counting; assay type: cell-based, COS-7; outline: as §1
T4 sequence (P48066 whole entry): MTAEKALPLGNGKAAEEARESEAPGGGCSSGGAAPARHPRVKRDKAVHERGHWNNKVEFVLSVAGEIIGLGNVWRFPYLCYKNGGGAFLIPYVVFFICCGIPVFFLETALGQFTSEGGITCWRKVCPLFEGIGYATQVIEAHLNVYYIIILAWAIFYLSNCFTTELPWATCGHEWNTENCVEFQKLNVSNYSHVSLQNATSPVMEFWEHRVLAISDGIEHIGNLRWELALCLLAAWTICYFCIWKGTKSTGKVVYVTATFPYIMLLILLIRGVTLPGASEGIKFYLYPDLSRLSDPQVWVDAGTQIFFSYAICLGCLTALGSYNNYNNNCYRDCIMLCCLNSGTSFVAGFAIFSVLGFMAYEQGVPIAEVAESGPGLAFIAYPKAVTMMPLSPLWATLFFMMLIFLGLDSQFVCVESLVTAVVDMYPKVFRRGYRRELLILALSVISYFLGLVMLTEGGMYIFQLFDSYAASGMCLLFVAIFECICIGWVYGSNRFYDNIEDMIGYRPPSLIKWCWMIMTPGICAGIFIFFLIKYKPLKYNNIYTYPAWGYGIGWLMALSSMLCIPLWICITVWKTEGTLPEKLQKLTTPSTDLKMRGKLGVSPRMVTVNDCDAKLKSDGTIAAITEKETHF

[6] = target: T1, Sodium- and chloride-dependent GABA transporter 1; assay: Inhibition of GAT-1 (unknown origin) expressed in african green monkey COS7 cells using [3H]-GABA as substrate after 10 mins by scintillation counting; assay type: cell-based, COS-7; outline: as §1
Target sequence in this assay (P30531 whole entry): as the sequence (P30531 whole entry, looked up) above

[7] = target: T1, Sodium- and chloride-dependent GABA transporter 1; assay: Allosteric modulation of GAT-1 (unknown origin) expressed in african green monkey COS7 cells using [3H]-GABA as substrate at 20 uM; assay type: cell-based; settings: COS-7
Outline: (§3)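 Cells were preincubated with or without 20 μM compound for 10 min at room temperature. Uptake then ran with eight concentrations of unlabeled/radiolabeled substrate mix, in triplicate. Dopamine (99.9%:0.1%, 45 nM–100 μM) was used in hDAT MDCK cells and GABA (99.95%:0.05%) in GAT-1 COS-7 cells. Nonspecific uptake was subtracted, Michaelis–Menten Vmax/KM were fitted, and n≥3 independent assays were analysed by paired t-test.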
Target sequence in this assay (P30531 whole entry, looked up): as above

[8] = target: T2, Sodium-dependent dopamine transporter; assay: Activity at human DAT expressed in MDCK cells assessed as dopamine release at 0.5 to 500 uM after 10 mins using [3H]-dopamine pretreated for 1 hr before compound addition followed by wash out by reversed transport efflux assay; assay type: cell-based
Outline: (§4)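 Reverse-transport efflux of preloaded substrate: hDAT in MDCK GFP-hDAT cells, hNET and GAT-1 in transiently transfected COS-7 cells. Compound tested at 0.5–500 μM against vehicle (basal) release. Non-radiolabeled substrate served as the positive control for assay integrity.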

[9] = target: T3, Sodium-dependent noradrenaline transporter; assay: Activity at human NET expressed in african green monkey COS7 cells assessed as norepinephrine release at 0.5 to 500 uM after 10 mins using [3H]-norepinephrine pretreated for 1 hr before compound addition followed by wash out by reversed transport efflux assay; assay type: cell-based; settings: COS-7; outline: as §4
[10] = target: T2, Sodium-dependent dopamine transporter; assay: Non-competitive inhibition of human DAT expressed in MDCK cells using [3H]-dopamine as substrate; assay type: cell-based; outline: as §3
[11] = target: T3, Sodium-dependent noradrenaline transporter; assay: Non-competitive inhibition of human NET expressed in COS-7 cells using [3H]-norepinephrine as substrate
[12] = target: Excitatory amino acid transporter 2 (Homo sapiens, UniProt P43004); assay: Inhibition of EAAT2 (unknown origin) expressed in african green monkey COS7 cells using [3H]-glutamic acid as substrate after 10 mins by scintillation counting; assay type: cell-based, COS-7; outline: as §1
Sequence of Excitatory amino acid transporter 2 (P43004 whole entry): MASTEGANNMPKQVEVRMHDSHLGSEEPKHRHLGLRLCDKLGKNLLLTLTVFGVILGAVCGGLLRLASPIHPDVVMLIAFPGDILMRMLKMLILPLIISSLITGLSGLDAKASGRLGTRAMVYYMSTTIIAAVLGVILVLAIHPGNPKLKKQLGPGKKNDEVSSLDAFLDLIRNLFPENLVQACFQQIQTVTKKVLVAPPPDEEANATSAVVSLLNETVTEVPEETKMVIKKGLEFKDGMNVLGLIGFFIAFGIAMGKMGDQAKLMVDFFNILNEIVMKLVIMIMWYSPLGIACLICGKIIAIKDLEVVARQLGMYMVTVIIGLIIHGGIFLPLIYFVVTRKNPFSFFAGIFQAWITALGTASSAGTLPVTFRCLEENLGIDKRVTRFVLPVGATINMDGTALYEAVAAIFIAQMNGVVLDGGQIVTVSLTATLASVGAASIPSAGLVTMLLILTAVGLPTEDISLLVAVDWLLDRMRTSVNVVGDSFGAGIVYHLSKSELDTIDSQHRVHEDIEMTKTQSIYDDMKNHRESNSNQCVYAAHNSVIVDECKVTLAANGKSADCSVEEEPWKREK

[13] = target: Excitatory amino acid transporter 1 (Homo sapiens, UniProt P43003); assay: Inhibition of EAAT1 (unknown origin) expressed in african green monkey COS7 cells using [3H]-glutamic acid as substrate after 10 mins by scintillation counting; assay type: cell-based, COS-7; outline: as §1
Sequence of Excitatory amino acid transporter 1 (P43003 whole entry): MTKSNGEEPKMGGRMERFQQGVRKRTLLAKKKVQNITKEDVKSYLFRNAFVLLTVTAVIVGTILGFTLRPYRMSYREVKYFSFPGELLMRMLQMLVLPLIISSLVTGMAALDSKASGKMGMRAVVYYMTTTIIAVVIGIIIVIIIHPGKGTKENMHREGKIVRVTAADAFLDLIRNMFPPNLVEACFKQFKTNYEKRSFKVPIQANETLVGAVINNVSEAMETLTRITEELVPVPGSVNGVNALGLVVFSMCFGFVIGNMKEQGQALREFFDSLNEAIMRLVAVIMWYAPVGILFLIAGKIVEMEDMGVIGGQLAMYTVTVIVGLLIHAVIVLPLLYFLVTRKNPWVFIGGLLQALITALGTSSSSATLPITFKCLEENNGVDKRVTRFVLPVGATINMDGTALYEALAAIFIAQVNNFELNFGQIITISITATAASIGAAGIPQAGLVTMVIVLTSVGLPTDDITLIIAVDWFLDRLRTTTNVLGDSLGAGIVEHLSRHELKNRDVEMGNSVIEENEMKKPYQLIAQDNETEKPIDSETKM

[14] = Toxicity in Wistar rat peripheral blood micronucleus
[15] = target: T3, Sodium-dependent noradrenaline transporter; assay: Inhibition of human NET expressed in MDCK cells using [3H]-norepinephrine as substrate after 10 mins by scintillation counting; assay type: cell-based; outline: as §2
[16] = target: T5, Excitatory amino acid transporter 3 (Homo sapiens, UniProt P43005); assay: Inhibition of EAAT3 (unknown origin) expressed in african green monkey COS7 cells using [3H]-glutamic acid as substrate after 10 mins by scintillation counting; assay type: cell-based, COS-7; outline: as §1
T5 sequence (P43005 whole entry): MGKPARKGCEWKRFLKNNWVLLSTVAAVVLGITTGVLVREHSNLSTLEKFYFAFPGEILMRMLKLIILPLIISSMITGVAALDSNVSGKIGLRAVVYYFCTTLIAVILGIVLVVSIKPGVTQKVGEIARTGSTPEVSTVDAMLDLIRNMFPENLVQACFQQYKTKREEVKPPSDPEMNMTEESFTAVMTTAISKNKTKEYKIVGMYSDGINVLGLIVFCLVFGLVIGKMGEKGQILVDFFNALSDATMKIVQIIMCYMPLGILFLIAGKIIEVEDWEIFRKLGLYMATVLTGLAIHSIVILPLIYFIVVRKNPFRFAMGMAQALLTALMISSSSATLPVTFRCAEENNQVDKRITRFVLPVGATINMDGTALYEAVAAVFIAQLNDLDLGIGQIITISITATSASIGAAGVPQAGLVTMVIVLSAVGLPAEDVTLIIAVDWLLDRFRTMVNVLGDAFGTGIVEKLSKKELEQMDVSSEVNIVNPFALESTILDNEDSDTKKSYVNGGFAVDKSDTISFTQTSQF

[17] = target: T1, Sodium- and chloride-dependent GABA transporter 1; assay: Non-competitive inhibition of GAT-1 (unknown origin) expressed in african green monkey COS7 cells using [3H]-GABA as substrate; assay type: cell-based; settings: COS-7; outline: as §3
Target sequence in this assay (P30531 whole entry, looked up): as the sequence (P30531 whole entry, looked up) above

[18] = target: T6, Sodium- and chloride-dependent glycine transporter 1 (Homo sapiens, UniProt P48067); assay: Inhibition of GlyT1 (unknown origin) expressed in MDCK cells using [3H]-glycine as substrate after 10 mins by scintillation counting; assay type: cell-based; outline: as §2
T6 sequence (P48067 whole entry): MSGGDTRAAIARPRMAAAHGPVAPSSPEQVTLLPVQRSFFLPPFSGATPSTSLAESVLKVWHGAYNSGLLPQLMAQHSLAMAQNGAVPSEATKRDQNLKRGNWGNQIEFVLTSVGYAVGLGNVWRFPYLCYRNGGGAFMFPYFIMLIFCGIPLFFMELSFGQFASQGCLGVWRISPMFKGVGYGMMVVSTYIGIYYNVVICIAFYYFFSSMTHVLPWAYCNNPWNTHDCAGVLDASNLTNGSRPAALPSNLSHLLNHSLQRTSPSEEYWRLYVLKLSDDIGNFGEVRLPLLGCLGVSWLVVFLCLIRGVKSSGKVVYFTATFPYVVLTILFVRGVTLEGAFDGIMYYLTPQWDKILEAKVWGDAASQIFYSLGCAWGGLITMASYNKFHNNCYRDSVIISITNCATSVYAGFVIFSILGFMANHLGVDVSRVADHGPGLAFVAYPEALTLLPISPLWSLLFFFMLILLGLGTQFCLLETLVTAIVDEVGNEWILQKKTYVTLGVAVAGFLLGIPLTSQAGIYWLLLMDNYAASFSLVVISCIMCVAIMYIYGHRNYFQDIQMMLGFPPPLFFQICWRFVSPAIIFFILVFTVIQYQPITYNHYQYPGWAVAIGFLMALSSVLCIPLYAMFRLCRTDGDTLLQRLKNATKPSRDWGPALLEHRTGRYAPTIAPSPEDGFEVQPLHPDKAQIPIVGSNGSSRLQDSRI

[19] = target: T1, Sodium- and chloride-dependent GABA transporter 1; assay: Activity at GAT1 (unknown origin) expressed in african green monkey COS7 cells assessed as GABA release at 0.5 to 500 uM after 10 mins using [3H]-GABA pretreated for 1 hr before compound addition followed by wash out by reversed transport efflux assay; assay type: cell-based; settings: COS-7; outline: as §4
Target sequence in this assay (P30531 whole entry, looked up): as the sequence (P30531 whole entry, looked up) above

O=C(O)C1=CCCN(CCON=C(c2ccccc2)c2ccccc2)C1
IC50 [1]: 0.04 µM

COC1OC[C@@H](Cc2ccc3c(c2)OCO3)[C@@H]1Cc1ccc2c(c1)OCO2 (stereo partly drawn) [(-)-O-METHYLCUBEBIN]
IC50 [2]: 78.6 µM
IC50 [3]: 90.3 µM
inhibition [4]: inactive

O=C1OC[C@H](Cc2ccc3c(c2)OCO3)[C@H]1Cc1ccc2c(c1)OCO2 [HINOKININ]
IC50 [5]: > 500 µM
IC50 [6]: 20.6 µM
Activity [7]: Active
Activity [8]: inactive
Activity [9]: inactive
inhibition [10]: Active
IC50 [2]: 8.35 µM
inhibition [2]: Dose-dependent effect
IC50 [3]: 175 µM
inhibition [11]: Active
IC50 [12]: > 100 µM
IC50 [13]: > 500 µM
Activity [14]: Non-toxic
IC50 [15]: 8.76 µM
IC50 [16]: > 500 µM
inhibition [17]: Active
IC50 [18]: > 500 µM
Activity [19]: inactive

O=C(O)C1=CCCN(CCOC(c2ccc(C(F)(F)F)cc2)c2ccc(C(F)(F)F)cc2)C1
IC50 [1]: 0.26 µM

O[C@H]1OC[C@H](Cc2ccc3c(c2)OCO3)[C@H]1Cc1ccc2c(c1)OCO2
IC50 [2]: 12 µM
inhibition [2]: Dose-dependent effect
IC50 [3]: > 200 µM
IC50 [15]: > 200 µM
